# PubChem BioAssay AID522 (The Scripps Research Institute Molecular Screening Center, 2006)
# In all, about 65,000 compounds went through this assay and about 1,200 (1.8%) were called active. The sample as a whole holds a higher share of actives than the screen did. Values without a mark were called inactive.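 Rule for the calls: active = activation above the mean activation of all tested compounds plus 3 SD (cut at about 50% in these data); inactive = the rest.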
# Target: Steroidogenic factor 1 (Homo sapiens) (UniProt Q13285)
# Sequence (Q13285 whole entry, looked up, the tested form may be a part): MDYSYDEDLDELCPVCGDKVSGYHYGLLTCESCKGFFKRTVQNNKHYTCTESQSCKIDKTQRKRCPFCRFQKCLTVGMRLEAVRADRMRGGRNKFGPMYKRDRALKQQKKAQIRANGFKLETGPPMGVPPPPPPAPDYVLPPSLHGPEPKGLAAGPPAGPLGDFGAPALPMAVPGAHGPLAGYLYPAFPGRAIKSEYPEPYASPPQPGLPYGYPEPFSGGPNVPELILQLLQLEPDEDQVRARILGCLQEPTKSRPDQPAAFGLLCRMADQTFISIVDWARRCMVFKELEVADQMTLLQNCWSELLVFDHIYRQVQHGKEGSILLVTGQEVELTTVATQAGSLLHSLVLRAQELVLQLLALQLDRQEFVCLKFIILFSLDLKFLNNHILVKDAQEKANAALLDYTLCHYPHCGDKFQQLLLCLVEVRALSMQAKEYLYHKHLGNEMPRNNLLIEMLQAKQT
# Experiment: SF-1 ligand-binding domain transactivation enhancers – cell-based, CHO-K1, Gal4-SF-1 LBD, luciferase luminescence, primary screen (AID 522)
# Settings: CHO-K1 Gal4-SF-1 LBD luciferase reporter; at 10 µM; stronger effect = higher value; % increase over DMSO SF-1-specific signal
# In short: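 Test system: CHO-K1 cells with Gal4–hSF-1 LBD chimera plus Gal4-driven luciferase; Input: 4,000 cells/well; Compound: 10 µM only; Times: 20 h compound treatment, 37 °C; Measured by: steady-glow luciferase luminescence, read after 15 min reagent incubation; Measure: percent activation versus DMSO; Control set: DMSO and mock-transfected background; Replicates: one test per compound.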
row,SMILES,activation
1,CCC(=O)NC(=Nc1nc2ccccc2s1)NC(=O)CC,60.7% (active)
2,CCN(CC)c1ccc(C(=O)OCC(=O)c2ccco2)cc1,53.6% (active)
3,O=C(Nc1ccc(-c2nnc(-c3ccccc3)o2)cc1)C1CCCO1 (stereo unspecified),65.9% (active)
4,O=C(COC(=O)c1ccccc1C(=O)c1ccccc1)c1ccco1,-2.1%
5,O=C1CCC(C(=O)Nc2ccc(OC(F)F)cc2)N1 (stereo unspecified),-10.9%
6,O=C(CSc1nnc(-c2ccco2)n1Cc1ccccc1)NC(=O)NCc1ccco1,-12.1%
7,O=C(Nc1cccc2cccnc12)c1cccc(N2C(=O)CCC2=O)c1,9%
8,CCc1nc(N2CCN(c3nc(C)cc(C)n3)CC2)c2oc3ccccc3c2n1,12%
9,COc1ccc(S(=O)(=O)N2CCCC2)c(C)c1C,-8.5%
10,CCN1C(=O)/C(=C\N2CCN(c3ccccc3)CC2)SC1=S,-22.3%
11,O=C(CN1CCN(C(=O)c2ccco2)CC1)Nc1ccc(Cl)c(C(F)(F)F)c1,11.1%
12,CN(c1ccc(C(=O)N2CCc3ccccc3C2)cc1)S(C)(=O)=O,22.9%
13,COc1cc(OC)c(C(=O)NC2CCCCCC2)cc1OC,2%
14,CCOC(=O)c1cc(C)sc1NC(=O)C1CCC1,9.7%
15,O=C(c1cc(-c2cccs2)on1)N1CCCCC1,41.3%
16,c1ccc(-c2nnc3n2NC(c2ccc4c(c2)OCO4)S3)cc1 (stereo unspecified),-14.9%
17,Cc1ccnc(NC(=O)c2ccc(NC(=O)c3ccco3)cc2)c1,46.9%
18,COc1ccc(NC(=O)CSc2nnc(-c3cccs3)n2Cc2ccco2)cc1OC,-6%
19,O=C(Nc1ccc(-c2nnc(-c3ccccc3)o2)cc1)c1ccc(Br)o1,10.9%
20,CCOc1ccccc1Nc1nnc(SCC(=O)Nc2cc(C)on2)s1,-12.5%
21,O=C(Cn1c(=O)sc2ccccc21)Nc1ccc2c(c1)OCCO2,-9.9%
22,CCc1nnc(NC(=O)c2ccc(S(=O)(=O)NC3CCCCC3)cc2)s1,6.1%
23,CS(=O)(=O)c1ccc2nc(NC(=O)C3C4C=CC(C4)C3C(=O)O)sc2c1 (stereo unspecified),8.1%
24,O=C(CSc1nnc2ccccn12)c1ccccc1,55.3% (active)
25,CC(=O)Nc1ccc(S(=O)(=O)N2CCN(C3CCCCCCC3)CC2)cc1,-6.4%
26,Cn1c(/C(C#N)=C2/CCCCCN2)nc2ccccc21,9.6%

row,SMILES,activation
1,CCOC(=O)c1[nH]c2ccc(OC)cc2c1NC(=O)CCN1CCN(Cc2ccccc2)CC1,-7.7%
2,O=C(CCC(=O)N1CCN(S(=O)(=O)c2ccccc2)CC1)NC1CCCc2ccccc21 (stereo unspecified),-3.9%
3,CCCCOc1ccc(NC(=O)CSCC(=O)OCC)cc1,-6.4%
4,COC(=O)C(NC(C)=O)(Nc1nc2c(s1)CCCC2)C(F)(F)F (stereo unspecified),-0.1%
5,Cc1ccccc1OCCC(=O)Nc1c(C)n(C)n(-c2ccccc2)c1=O,13.7%
6,O=C(Nc1ccc2c(c1)OCCO2)c1ccncc1,20.3%
7,N#Cc1nc(COc2ccc(-c3ccccc3)cc2)oc1NCc1cccnc1,-9.1%
8,COc1ccc2c(c1)CCc1c(C(=O)Nc3c(C)n(C)n(-c4ccccc4)c3=O)noc1-2,-6%
9,CC(C)COC(=O)c1ccc(NC(=O)C2C3C=CC(C3)C2C(=O)O)cc1 (stereo unspecified),63.7% (active)
10,O=C1C(=O)N(CCN2CCOCC2)C(c2ccccn2)/C1=C(/O)c1ccc(Cl)cc1 (stereo unspecified),-1.6%
11,Cc1ccc(C2CC(=O)NC(SCC(=O)OCc3ccccc3)=C2C#N)o1 (stereo unspecified),-4.2%
12,O=C(NCc1cn2ccsc2n1)Nc1ccc(Cl)cc1,-1.8%
13,CCOC(=O)c1cccc(NC(=O)CN(c2ccc(C)cc2)S(=O)(=O)c2c(C)noc2C)c1,-5.1%
14,CC(=O)Nc1ccc(S(=O)(=O)N2CCN(CCCOc3cc(C)ccc3C)CC2)cc1,-14.5%
15,Cc1nnc(SCCCn2c(N3CCCCC3)nc3c2c(=O)[nH]c(=O)n3C)s1,-12.6%
16,COc1ccc(N(C(=O)c2cccnc2)S(=O)(=O)c2ccc3c(c2)n(C)c(=O)n3C)cc1,-24.3%
17,COCCCNC(=O)Cn1cc(C(=O)C2CC2)c2ccccc21,1.7%
18,COc1ccc(-n2ncc3c(N4CCc5ccccc54)ncnc32)cc1,59.8% (active)
19,O=C(Cn1cnc2c(cnn2-c2ccccc2)c1=O)NCc1ccccc1,70.3% (active)
20,COc1ccccc1NC(=O)CSc1nnc(-c2ccoc2C)n1CCc1ccccc1,-3.3%
21,Cc1cc(C)nc(NC(=O)Nc2ccccc2C(F)(F)F)n1,14.8%
22,Cc1ccc(-n2nc3cc(Cl)c(NC(=O)c4ccco4)cc3n2)cc1,70.4% (active)
23,CCOC(=O)c1cn(CC(=O)Nc2ccc(C(C)C)cc2)nn1,3.2%
24,CCOC(=O)C1CCc2nc3ccccc3c(=O)n21 (stereo unspecified),2.2%
25,O=C(CN1C(=O)NC2(CCCCC2)C1=O)NCCC1=CCCCC1,2.8%
26,CCOc1cc(N2CCOCC2)c(OCC)cc1NC(=O)COc1cccc2cccnc12,8.2%

row,SMILES,activation
1,Cc1ccc(S(=O)(=O)NCc2cn3ccsc3n2)c(C)c1,-0.8%
2,O=C(CSc1nnc(-c2c[nH]c3ccccc23)n1-c1ccc(F)cc1)NCc1ccco1,15.7%
3,CCOC(=O)C1CCCCN1Cc1ccc(OC)c(OC)c1OC (stereo unspecified),-21.3%
4,O=C(c1cnn2ccccc12)N1CCc2ccccc21,111% (active)
5,COc1cc(OC)c(C(=O)Nc2ccc(N(C)C)cc2)cc1OC,51.4% (active)
6,CN(C)Cc1c(C#N)c2ccccc2n1C,-11.9%
7,CCOC(=O)c1cc(NC(=O)c2cccnc2)cc(C(=O)OCC)c1,-4.7%
8,Cn1c(=O)c(C(=O)Nc2ncccn2)c(O)c2ccccc21,64.2% (active)
9,C=CCn1c(C)cc(C(=O)CN2C(=O)c3ccccc3C2=O)c1C,27.3%
10,COc1ccc(N2CCN(C(=O)CSc3nnc4ncccn34)CC2)cc1,-2.5%
11,O=C(O)Cc1ccc(NC(=O)c2cccs2)cc1,-7.4%
12,CCc1nnc(NC(=O)CCC(=O)O)s1,-8.1%
13,Cn1c(=O)n(C)c2cc(C(=O)Nc3ccc4c(c3)OCO4)ccc21,21.2%
14,COC(=O)c1sccc1NC(=O)c1csc2c1CCCC2,-11.7%
15,Nc1ccc(-c2nnc(-c3ccc(-c4ccccc4)cc3)o2)cc1,55.2% (active)
16,CCOC(=O)C1CCN(C(=O)Cc2c(C(=O)O)[nH]c3ccccc23)CC1,-12.1%
17,Cc1cccc(-c2noc(-c3ccc(F)cc3)n2)c1,77.6% (active)
18,COc1ccc(-n2nnnc2SCC(=O)c2ccc(OC)c(OC)c2)cc1,-4.4%
19,CCOC(=O)c1ccc(-c2ccc(C(=O)Nc3cccnc3)o2)cc1,51.3% (active)
20,COc1ccc(NC(=O)c2ccc(OC)cc2)cc1,30.5%
21,CC(C)CNC(=O)c1cc(-c2ccc(Br)cc2)on1,52.5% (active)
22,COc1ccc(CN(C(=O)c2cccs2)c2nccs2)cc1OC,7.7%
23,CCOC(=O)c1cnc(SCC(=O)NCc2ccco2)nc1N,19.1%
24,CCOC(=O)N1CCN(C(=O)C2CC(c3ccc(F)cc3)=NO2)CC1 (stereo unspecified),-7.2%
25,COc1ccc(S(=O)(=O)NC2(C(F)(F)F)N=C3SCCN3C2=O)cc1 (stereo unspecified),19.3%
26,CN(CCc1ccccn1)S(=O)(=O)c1ccc2c3c(cccc13)C(=O)N2,14.4%

row,SMILES,activation
1,CC(C)(C)c1ccc(C(=O)CSc2ncn[nH]2)cc1,57.1% (active)
2,COc1ccc(C(=O)Nc2ccc(S(=O)(=O)Nc3onc(C)c3C)cc2)cc1OC,-3.3%
3,OC(COc1ccc2ccccc2c1)CN1CCOCC1 (stereo unspecified),39.4%
4,Cn1nnnc1SCC(=O)N1CCN(Cc2ccccc2)CC1,-17.2%
5,CCCc1[nH]nc2c1C(c1c(C)nn(-c3ccccc3)c1Cl)C(C#N)=C(N)O2 (stereo unspecified),6.3%
6,CC(C)C(=O)Nc1cccc(C(=O)Nc2ccc3c(c2)OCO3)c1,55% (active)
7,Cc1cccc(N2CCN(S(=O)(=O)c3ccc4c(c3)c(=O)n(C)c(=O)n4C)CC2C)c1 (stereo unspecified),3.8%
8,CCc1ccccc1N(CC(=O)NCCSCc1ccco1)S(C)(=O)=O,4.6%
9,O=C(Cc1ccccc1)n1nc(-c2ccccc2)nc1NCc1ccco1,50.5% (active)
10,C=C(C)COc1ccc(-c2n[nH]c(C)c2-c2ccccc2OC)c(O)c1,-12.7%
11,CC(=O)N1CCC(C(=O)Nc2nc(-c3ccccc3)ns2)CC1,-1.6%
12,Cc1cccc(NC(=O)COc2ccccc2C)n1,-19.2%
13,CN(C(=O)c1ccno1)c1nnc(-c2cccnc2)s1,-11.5%
14,Clc1ccc(Cc2nnc(-c3cccs3)o2)cc1,59.5% (active)
15,CN(C(=O)COc1ccccc1)c1nnc(-c2ccncc2)s1,-6.7%
16,Clc1ccc(Cc2nn3c(-c4ccncc4)nnc3s2)cc1,15.3%
17,COc1ccc(-n2nnc3c(=O)n(CC(=O)OCc4ccccc4)cnc32)cc1,9.3%
18,Cc1cc(C(=O)NCCCc2ccccc2)no1,16.8%
19,COc1ccc2[nH]c(=O)c(-c3noc(-c4ccc(F)cc4)n3)cc2c1,-0.1%
20,c1ccc(CSc2nnc(-c3ccco3)c(-c3ccco3)n2)cc1,0.5%
21,Cc1cccc(C)c1NC(=O)N1CC=C(n2c(=O)[nH]c3ccccc32)CC1,-7.6%
22,COc1ccc(NC(=O)c2c(C)oc3c2CCCC3)cc1,26.5%
23,COc1ccc(NS(=O)(=O)c2ccc(NC(=O)C(C)(C(F)(F)F)C(F)(F)F)cc2)nn1,-13.6%
